Here are results for ten compounds from article PMC8317952 (ACS catalysis, 2020).

Several values for one entry are separate records, joined by “and”; a condition that tells them apart may be missing. Equal values may be shown once. Where a name gives a salt, the structure may show the parent alone. Read-outs that look alike come from different tables or passages of the source. A value given as a limit tells only on which side of the number the result lay.

Series [1] addresses T1, P450BM-3 (Priestia megaterium, UniProt P14779).
T1 sequence (P14779 1-1049): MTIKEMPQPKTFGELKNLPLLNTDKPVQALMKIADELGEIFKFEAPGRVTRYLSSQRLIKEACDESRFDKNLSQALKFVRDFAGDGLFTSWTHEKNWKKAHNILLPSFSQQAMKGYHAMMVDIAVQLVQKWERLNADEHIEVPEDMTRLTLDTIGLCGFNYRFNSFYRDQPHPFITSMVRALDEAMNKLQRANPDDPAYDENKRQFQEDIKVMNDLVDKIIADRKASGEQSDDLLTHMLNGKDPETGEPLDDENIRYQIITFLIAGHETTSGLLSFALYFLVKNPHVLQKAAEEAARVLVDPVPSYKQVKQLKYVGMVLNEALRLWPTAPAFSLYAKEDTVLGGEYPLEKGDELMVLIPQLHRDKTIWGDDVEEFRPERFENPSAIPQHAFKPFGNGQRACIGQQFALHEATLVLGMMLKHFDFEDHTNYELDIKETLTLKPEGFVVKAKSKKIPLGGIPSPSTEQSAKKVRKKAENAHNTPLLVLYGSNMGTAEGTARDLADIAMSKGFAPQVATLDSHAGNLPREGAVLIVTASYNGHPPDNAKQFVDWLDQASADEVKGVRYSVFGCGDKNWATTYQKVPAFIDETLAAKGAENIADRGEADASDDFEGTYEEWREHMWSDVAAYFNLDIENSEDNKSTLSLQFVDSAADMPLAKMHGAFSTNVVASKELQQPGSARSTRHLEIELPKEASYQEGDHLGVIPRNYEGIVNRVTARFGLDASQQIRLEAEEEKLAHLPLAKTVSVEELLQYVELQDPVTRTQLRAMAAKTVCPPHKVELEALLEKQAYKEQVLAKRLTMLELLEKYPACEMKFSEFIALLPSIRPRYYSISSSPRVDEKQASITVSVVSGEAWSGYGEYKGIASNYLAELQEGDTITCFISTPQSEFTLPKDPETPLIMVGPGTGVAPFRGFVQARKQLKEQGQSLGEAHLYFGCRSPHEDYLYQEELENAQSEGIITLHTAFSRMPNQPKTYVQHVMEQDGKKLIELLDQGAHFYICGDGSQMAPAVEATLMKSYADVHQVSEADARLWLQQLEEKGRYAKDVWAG
In words: biochemical. It is filed as binding.

Series [2] addresses T1, P450BM-3. As to conditions: cited from earlier work.
For series [3], the target named is T1, P450BM-3. As to conditions: read-out: Kd values in the previous literature; buffer conditions appear to affect these; cited from earlier work.
Another series deals with ferrous P450BM-3. As to conditions: surrogate for O2; cited from earlier work.
A further series relates to mutants of P450BM-3. As to conditions: cited from earlier work.
In series [4] the target is T1, P450BM-3. In words: Steady-state NADPH oxidation. Conditions: for Km / kcat: rates of NADPH oxidation, hyperbolic fit, 23 °C. The series is classed as biochemical, Bacillus megaterium.
For series [5], the system named is P450 102A2 (CYP102A2). In words: Literature: NADPH oxidation and binding with dodecyl sulfate by P450 102A2. The series is classed as biochemical, B. subtilis. As to conditions: P450 102A2 at 37 °C vs P450BM-3 at 23 °C.
Series [6] addresses T1, P450BM-3. It is filed as biochemical, Bacillus megaterium. As to conditions: for site of hydroxylation: Jones oxidation, Baeyer-Villiger, LC-MS/MS.
For series [7], the target named is T1, P450BM-3. Nature of the series: Pre-steady-state stopped-flow kinetics of substrate binding. Also noted: species or system Bacillus megaterium. As to conditions: for eigenvalue (λ) of spectral change, single exponential fit: ΔA390.
Series [8] relates to P450 102A2 (CYP102A2). As to conditions: cited from earlier work.
Series [9] deals with T1, P450BM-3. Nature of the series: Burst experiment: stopped-flow NADPH oxidation with lauric acid. It is filed as biochemical, Bacillus megaterium. Conditions: 2 μM P450BM-3, 500 μM lauric acid, 50 μM NADPH. In outline:
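In the stopped-flow instrument, enzyme (4 μM) premixed with 1 mM lauric acid was mixed with 100 μM NADPH, both in 50 mM potassium MOPS pH 7.5. Runs were at 23 °C in rapid-scanning mode, recording spectra from 332–565 nm with kinetic traces taken at individual wavelengths.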

The target of series [10] is T1, P450BM-3. Conditions: substrate-bound P450BM-3; cited from earlier work.
For series [11], the target named is T1, P450BM-3. It is filed as binding, Bacillus megaterium. Conditions: read-out: Kd estimate (Kd = koff/kon); from fitted on- and off-rate constants.
The mark [12] stands for this setting: read-out: Kd (spectral titration), 50 mM potassium MOPS pH 7.4, 23 °C.
Setting [13] is: d0 vs d23 lauric acid, non-competitive, NADPH oxidation.

On to `CCCCCCCCCCCCCC(=O)O` [myristate], for which the Kd is 12 µM at P450BM-3 [1] and 0.5 to 78 µM on P450BM-3 [3]. Also, the “rate of reduction of iron from the ferric to the ferrous state” value (shortened to “rate of reduction of iron”) on P450BM-3 [2] was 53 to 306 s⁻¹.
As for `[C-]#[O+]` [CO], the “rate constant for CO binding” value in the series on ferrous P450BM-3 is 1.6e+06 M⁻¹ s⁻¹.
In the case of `CCOc1ccc2ccc(=O)oc2c1` [7-ethoxycoumarin], the “KIEs for O-deethylation” value in the series with mutants of P450BM-3 is given as 6–17.
For `CCCCCCCCCCCCCCCC(=O)O` [palmitic acid, Palmitic acid], the “rate of reduction of iron” value on P450BM-3 [2] was 53 to 306 s⁻¹.
As to `CCCCCCCCCCCCOS(=O)(=O)O` [dodecyl sulfate], the Kd on P450BM-3 [1] (setting [12]) was 14 ± 2 µM. Moreover, the Michaelis constant (Km) (usually the concentration of substrate that gives half-maximal velocity) on P450BM-3 [4] is 28 ± 1 µM. In addition, the catalytic constant (kcat) (usually the maximal rate divided by the concentration of active sites) on P450BM-3 [4] stood at 16.3 ± 0.333 s⁻¹. For the same compound, the “fold lower specificity constant of P450 102A2 than P450BM-3” value in the series on P450 102A2 (CYP102A2) [5] was ~ 500 fold. For the same compound, the site of hydroxylation result on P450BM-3 [6] was “primarily ω−1 hydroxylation”. In addition, the “eigenvalue (λ) of spectral change, single exponential fit” value on P450BM-3 [7] (2 μM dodecyl sulfate (final)) was 127 s⁻¹ and 127 ± 4 s⁻¹; at P450BM-3 [7] (200 μM dodecyl sulfate (final)) it was 51 ± 4 s⁻¹. For the same compound, on P450BM-3 [7] (from binding rate and substrate concentration), the “rate constant for substrate binding (kon), rough value” was determined as 6e+07 M⁻¹ s⁻¹. The “t1/2 of binding spectral changes” value on P450BM-3 [7] (stopped-flow) is 0.006 to 0.025 s. In addition, the “apparent specificity constant kcat/S0.5” value with P450 102A2 (CYP102A2) [8] (37 °C) is 1600 M⁻¹ s⁻¹. Further, the Hill n value in the series on P450 102A2 (CYP102A2) [8] (spectral binding and NADPH oxidation) is 5.7.
In the case of `CCCCCCCCCCCC(=O)O` [lauric acid], the Kd on P450BM-3 [1] (setting [12]) worked out at 29 µM. In addition, on P450BM-3 [4] (setting [13]), the “KIE, ^D(V/K)” value is reported as 0.79 ± 0.07 and the “KIE, ^DV” value came out at 1.19 ± 0.16. Besides, the “KIEs, measured with multiple concentrations of d0/d23 laurate” value at P450BM-3 [4] (depending on the assay method) was at most 1.2. Moreover, on P450BM-3 [4], the catalytic constant (kcat) stood at 19.33 ± 2.5 s⁻¹. Further, on P450BM-3 [2], the “rate of reduction of iron” value was 53 to 306 s⁻¹. The Kd at P450BM-3 [3] was 27 to 390 µM. Also, the “KIE from rates of formation of hydroxylated laurate products” value at P450BM-3 [6] (LC-MS, 100 μM laurate, 180 second time point) was 1.03. Further, at P450BM-3 [9], the kinetic burst entry was “No burst was observed”. Further, the “rate of NADPH oxidation, steady-state portion” value at P450BM-3 [9] (pH 7.5) is 608 ± 4 min⁻¹.
For the compound d23-Lauric acid [d23 lauric acid], the turnover number (kcat) at P450BM-3 [4] worked out at 16.2 ± 0.5 s⁻¹.
On to `CCCCCCCCCCCCCCCC(=O)NCC(=O)O` [N-palmitoylglycine], for which, at P450BM-3 [4], the Km is 9 ± 2 µM and the kcat turned out to be 9.92 ± 0.667 s⁻¹. Further, on P450BM-3 [10], the “rate of change of temperature-dependent spin equilibria” value is on record as ~ 800 s^−1.
On P450BM-3 [1], `CCCCCCCCCCCCCCOS(=O)(=O)O` [tetradecyl sulfate] yielded a Kd of 1.4 ± 0.1 µM. The “initial rate of disappearance of NADPH (A340)” value on P450BM-3 [4] (with tetradecyl sulfate as substrate) came to 1.75 pmol/s. For the same compound, the site of hydroxylation entry at P450BM-3 [6] is given as “primarily ω−1 hydroxylation”. For the same compound, the “NADPH oxidation accounted for as disappearance of the substrate” value at P450BM-3 [6] (over the first 100 seconds) stood at 97%.
On to `CC(O)CCCCCCCCCC(=O)O` (centres unmarked) [11-OH lauric acid], for which the “type of difference spectrum” value on P450BM-3 [1] is listed as “Type I”. Also, the Kd on P450BM-3 [1] (setting [12]) is 8 ± 2 µM; on P450BM-3 [11], 11 µM.
